Source: PubChem (Johns Hopkins Ion Channel Center)
TRPC4 inh: inhibitors of mouse TRPC4 channel, primary screen, Fluo4 calcium, HEK293 TRPC4beta/mu-opioid cells; Short transient receptor potential channel 4 (Mus musculus), Q9QUQ5; DAMGO-evoked Fluo4 calcium flux; active compounds read low; B-score at 10 µM; 300,000 compounds, 0.39% hits; AID 2247, 2010;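 active means B-score over 3 SD under the library average, no early fluorescence shift, positive overall ratio signal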
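Assay system: TRPC4beta/mu-opioid receptor HEK293 cell line; compound dosing: single concentration per test compound; detection: Fluo4 Ca2+ flux fluorescence; evaluation: per-well B score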
TRPC6 inh: mouse TRPC6 channel inhibitors, primary screen, cell-based, HEK293, membrane potential dye; ACh-evoked depolarization; active compounds read low; B-score at 10 µM; 310,000 compounds, 1.1% hits; AID 2553, 2010;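 active means B-score under library mean minus 3 SD, initial fluorescence not abnormally high, positive integrated signal ratio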;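 further: B-score derived from integrated fluorescence ratio over the kinetic read; more negative B-score means stronger inhibition of depolarization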
Target sequence (Q61143 whole entry, looked up): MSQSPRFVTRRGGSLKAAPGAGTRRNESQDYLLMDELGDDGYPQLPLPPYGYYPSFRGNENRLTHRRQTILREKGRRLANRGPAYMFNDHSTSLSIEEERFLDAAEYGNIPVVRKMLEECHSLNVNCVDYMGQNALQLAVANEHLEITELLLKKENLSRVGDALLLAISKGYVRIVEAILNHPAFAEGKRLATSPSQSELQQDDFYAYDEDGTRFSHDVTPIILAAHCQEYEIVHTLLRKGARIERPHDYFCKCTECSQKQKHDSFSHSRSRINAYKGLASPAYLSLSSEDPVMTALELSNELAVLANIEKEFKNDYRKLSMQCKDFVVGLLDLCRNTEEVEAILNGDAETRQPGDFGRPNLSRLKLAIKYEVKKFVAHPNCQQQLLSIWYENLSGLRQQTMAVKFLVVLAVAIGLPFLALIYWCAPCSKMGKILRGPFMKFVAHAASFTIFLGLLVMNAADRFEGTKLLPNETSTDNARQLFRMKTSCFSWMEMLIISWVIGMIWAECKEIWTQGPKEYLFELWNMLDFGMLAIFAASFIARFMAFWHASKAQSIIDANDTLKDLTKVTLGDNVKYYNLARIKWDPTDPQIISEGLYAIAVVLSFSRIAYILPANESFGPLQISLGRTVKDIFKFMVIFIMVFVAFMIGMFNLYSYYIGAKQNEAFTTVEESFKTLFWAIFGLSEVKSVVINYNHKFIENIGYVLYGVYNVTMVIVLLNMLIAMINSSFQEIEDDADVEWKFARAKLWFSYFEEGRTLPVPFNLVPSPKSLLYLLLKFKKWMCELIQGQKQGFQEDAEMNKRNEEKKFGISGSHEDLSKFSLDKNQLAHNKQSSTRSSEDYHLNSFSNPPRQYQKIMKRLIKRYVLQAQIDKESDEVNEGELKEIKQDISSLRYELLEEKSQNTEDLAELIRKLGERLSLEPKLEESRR
TRPC4 act: activators of mouse TRPC4 channel, primary screen, Fluo4 calcium, HEK293 TRPC4beta/mu-opioid cells | Short transient receptor potential channel 4 (Mus musculus), Q9QUQ5 | Fluo4 calcium fluorescence; active compounds read high | B-score at 10 µM | 310,000 compounds, 0.49% hits | AID 2237, 2010;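 active means B-score above 5 SD of library B-scores, and initial fluorescence ratio not above library mean plus 5 SD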;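 further: positive B-score marks a calcium rise read as TRPC4 activation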
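system = HEK293 cells stably co-expressing mouse TRPC4beta and mu-opioid receptor | schedule = Fluo4 dye loading 45 min at room temperature, 110 s recording | measure = B-scored integrated calcium fluorescence ratio | signal = Fluo4 calcium-sensitive dye fluorescence, kinetic, 1 Hz baseline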
TRPC6 activator: mouse TRPC6 channel activators, primary screen, cell-based, HEK293, membrane potential dye | 310,000 compounds, 0.13% hits | B-score at 10 µM | HEK293-TRPC6 membrane potential dye fluorescence; active compounds read high | Short transient receptor potential channel 6 (Mus musculus), Q61143;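 active means B-score of the integrated fluorescence ratio above library mean plus 3 SD, and starting fluorescence ratio within library mean plus 5 SD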;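 further: higher score means more depolarization so channel activation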
TRPC4 PAM: positive allosteric modulators of TRPC4, primary screen, cell-based, mouse TRPC4beta, HEK293 mu-opioid, Fluo-4 calcium; Short transient receptor potential channel 4 (Mus musculus), Q9QUQ5; DAMGO EC20, Fluo-4 Ca2+ flux; active compounds read high; B-score at 10 µM; 310,000 compounds, 0.42% hits; AID 2227, 2009;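 active means B-score of calcium response area above 5 SD of library B-scores, with initial fluorescence ratio within 5 SD of library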
TRPC4 spec 2: mouse TRPC4 off-target activity of TRPC6 inhibitors, second screen. shares compounds with TRPC6 inh. 920 compounds, 42% hits. AID 2776. HEK293 TRPC4/MOR, membrane potential dye fluorescence; channel activated by saturating DAMGO dose. inhibition, % at 10 µM;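 active means compounds whose fluorescence signal differed from control wells by over 3 SD, either direction, in both duplicate plates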
TRPC4 spec: mouse TRPC4 modulation by TRPC6 hits, confirmation, selectivity assay for TRPC6 inhibitor project, cell-based, HEK293 TRPC4/mu-opioid, membrane potential dye. shares compounds with TRPC6 inh. membrane potential fluorescence. activity change, negative = inhibition, % at 10 µM. 920 compounds, 61% hits. AID 2777, 2010;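 active means rise or fall in signal beyond 3 SD of buffer-only wells in both replicate plates, either sign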;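 further: integrated kinetic ratio of fluorescence range over baseline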
HEK293 MPD ctr 2-1: nonspecific membrane potential effects, parental HEK293, confirmation, counter-screen for TRPC6 inhibitor project, cell-based, second counter screen | shares compounds with TRPC6 inh | parental HEK293 membrane potential dye fluorescence; maximal acetylcholine challenge after compound addition | signal change vs control, % at 10 µM | 920 compounds, 31% hits;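 active means membrane potential signal moving either way by over 3 SD of the maximum-effect control, in both duplicate plates, meaning non-specific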
HEK293 MPD ctr-1: membrane potential modulation in parental HEK293, confirmation, counter-screen for TRPC6 inhibitor project, cell-based. AID 2780, 2010. 920 compounds, 60% hits. parental HEK293 membrane potential dye fluorescence. membrane potential signal change, % at 10 µM. shares compounds with TRPC6 inh;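 active means membrane potential signal shifting up or down by more than 3 SD of buffer-only wells, on both duplicate plates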
HEK293 MPD ctr-2: parental HEK293 membrane potential modulation, confirmation, counter-screen for TRPC6 modulator project, cell-based; shares compounds with TRPC6 inh; membrane potential dye fluorescence; membrane potential signal change, % at 10 µM; 2,400 compounds, 51% hits; AID 488924, 2010;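 active means membrane potential signal moves up or down beyond 5 SD from buffer-only wells, on both duplicate plates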
HEK293 MPD ctr 2-2: second counter-screen for TRPC6 modulators: effect in parental HEK293 cells | shares compounds with TRPC6 inh | membrane potential dye fluorescence; after compound, maximal acetylcholine stimulation | inhibition, % at 10 µM | 2,400 compounds, 14% hits | AID 488926;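 active means membrane potential signal drops by more than 5 SD from the mean control signal, in both duplicate plates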
TRPC4/MOR mod: TRPC4 modulation by TRPC6 hit compounds, confirmation, selectivity assay for TRPC6 modulator project, cell-based, HEK293 TRPC4/mu-opioid, membrane potential dye, mouse | shares compounds with TRPC6 inh | membrane potential fluorescence | percent change from control (negative = decrease, positive = increase), % at 10 µM | 2,400 compounds, 69% hits;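 active means membrane potential signal moved up or down beyond 5 SD of buffer control wells, in both duplicate plates, actives on both sides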
TRPC4 ctr inh 2: second selectivity test of TRPC6 modulators against mouse TRPC4 | AID 488928 | inhibition, % at 10 µM | HEK293 TRPC4/mu-opioid, membrane potential dye fluorescence; stimulated with maximal-effect DAMGO | 2,400 compounds, 55% hits | shares compounds with TRPC6 inh;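 active means drop in membrane potential signal beyond 5 SD of the control wells in both duplicate plates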;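 further: TRPC4 counter screen for TRPC6 hits run under conditions tuned for TRPC6 not TRPC4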
TRPC6 block conf: mouse TRPC6 channel inhibitors, confirmation, HEK293 cells, membrane potential dye, duplicate; shares compounds with TRPC6 inh; ACh-evoked depolarization; inhibition, % at 10 µM; 3,300 compounds, 43% hits; AID 488960, 2010;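 active means fluorescence ratio falls more than 5 SD below the full-stimulation control mean, in both duplicate runs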;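 further: integrated fluorescence ratio of peak minus minimum over baseline after agonist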
TRPC6 act confirm: mouse TRPC6 channel activators, confirmation, HEK293 cells, membrane potential dye, duplicate; shares compounds with TRPC6 inh; HEK293-TRPC6 membrane potential dye fluorescence, FDSS; activation, % at 10 µM; 2,800 compounds, 11% hits; AID 488961, 2010;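 active means ratio signal rise beyond 5 SD above unstimulated control wells' mean, seen in both duplicate runs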
Hits are given with their value; n = inactive; x = no result shown. Most compounds without a hit are left out; they make up all but 2.3% or so of the library.

SMILES	TRPC4 inh	TRPC6 inh	TRPC4 act	TRPC6 activator	TRPC4 PAM	HEK293 MPD ctr-2	HEK293 MPD ctr 2-2	TRPC4/MOR mod	TRPC4 ctr inh 2	TRPC6 block conf	TRPC6 act confirm	others
Cc1ccc(NC(=S)NCC(C)C)cc1	n	-7.2	n	n	n	x	x	x	x	n	n	TRPC4 spec 2=n;TRPC4 spec=n;HEK293 MPD ctr 2-1=n;HEK293 MPD ctr-1=n
CC(C)=CCc1cc2c(=O)c3c(O)c4c(cc3oc2c(O)c1O)OC(C)C4(C)C (stereo unspecified)	n	n	n	n	n	x	x	x	x	x	x
O=C(c1ccc2c(c1)CCN2S(=O)(=O)c1ccccc1)N1CCN(c2ccccc2F)CC1	n	n	n	n	n	x	x	x	x	x	x
CN(C)c1cc[n+](CC(=O)c2ccc(-c3ccccc3)cc2)cc1	n	-7.68	n	n	n	x	x	x	x	n	x	TRPC4 spec 2=n;TRPC4 spec=-0.5%;HEK293 MPD ctr 2-1=47.0%;HEK293 MPD ctr-1=3.3%
CCOC(=O)c1ccc(NC(=O)CCc2ccc(CC)o2)cc1	n	-12	n	n	n	x	x	x	x	n	x	TRPC4 spec 2=n;TRPC4 spec=n;HEK293 MPD ctr 2-1=n;HEK293 MPD ctr-1=n
Cc1cccc(OCc2nnc(SCc3cc(=O)n4cc(Br)ccc4n3)o2)c1	n	-8	n	n	n	x	x	x	x	n	n	TRPC4 spec 2=n;TRPC4 spec=0.1%;HEK293 MPD ctr 2-1=n;HEK293 MPD ctr-1=0.6%
Cc1cc(C)c(NC(=O)C2CCCO2)c(C)c1NC(=O)C1CCCO1 (stereo unspecified)	n	n	n	n	n	x	x	x	x	x	x
CCCOc1ccc(N2C(=O)CC(N(CCc3ccc(OC)cc3)C(=O)/C=C/C(=O)O)C2=O)cc1 (stereo unspecified)	n	-10	n	n	n	x	x	x	x	n	n	TRPC4 spec 2=n;TRPC4 spec=n;HEK293 MPD ctr 2-1=n;HEK293 MPD ctr-1=n
Nc1nc(N2CCN(C/C=C/c3ccccc3)CC2)nc2ccccc12	n	-6.69	n	n	n	x	x	x	x	88.1%	n	TRPC4 spec 2=18.0%;TRPC4 spec=-21.2%;HEK293 MPD ctr 2-1=n;HEK293 MPD ctr-1=n
COCC(=O)N(C)c1nnc(-c2cnccn2)s1	n	n	n	n	n	x	x	x	x	x	x
N#Cc1ccc(-c2cn(-c3ccccc3)c3[n+]2CCCS3)cc1	n	-5.96	n	n	n	-213.5%	n	-35.0%	38.0%	n	n
O=[N+]([O-])c1ccc(Cl)c(-c2ccc(/C=N/n3cnnc3)o2)c1	n	-7.3	n	n	n	-154%	n	-30%	n	n	n
Cc1ccc(Nc2c(-c3ccc(N4CCOCC4)cc3)nc3ncccn23)cc1C	n	-6.07	n	n	n	n	n	-26.0%	80.0%	n	n
O=C(NNS(=O)(=O)c1ccc(F)cc1)C1CCN(S(=O)(=O)c2ccccc2)CC1	n	n	n	n	n	x	x	x	x	x	x
CCN(CC)CCSc1nnc(Nc2ccccc2)n1-c1ccccc1	n	-7.8	n	n	n	x	x	x	x	n	n	TRPC4 spec 2=n;TRPC4 spec=2.4%;HEK293 MPD ctr 2-1=n;HEK293 MPD ctr-1=3.4%
COc1ccccc1Nc1cc(C(=O)NCCCN2CCOCC2)c2ccccc2n1	n	n	n	n	n	x	x	x	x	x	x
CCOc1ccc(C(=O)NCC(C)C)cc1	n	n	n	n	n	x	x	x	x	x	x
Cc1ccccc1OCC(=O)NCCS(=O)(=O)N1CCN(c2ccc(F)cc2)CC1	n	-10.4	n	n	n	x	x	x	x	94.7%	x	TRPC4 spec 2=n;TRPC4 spec=n;HEK293 MPD ctr 2-1=n;HEK293 MPD ctr-1=n
O=C(NCCCN1CCOCC1)c1cc2c([nH]c3ccccc32)c(-c2cccc(Br)c2)n1	n	-8.8	n	n	n	x	x	x	x	54%	n	TRPC4 spec 2=n;TRPC4 spec=n;HEK293 MPD ctr 2-1=n;HEK293 MPD ctr-1=n
Nc1c2c(nc3ccccc13)N(c1ccccc1)CC2	-6	-7.96	n	n	n	-129.5%	n	-40.5%	85.0%	47.5%	n
O=C(/C=C/c1cccc(Cl)c1)NCc1ccccc1	n	n	n	n	n	x	x	x	x	x	x
CCCN(C(=O)c1cn(-c2ccccc2)nc1-c1ccc(OC)cc1)C1CCS(=O)(=O)C1 (stereo unspecified)	n	n	n	n	n	x	x	x	x	x	x
Cc1cc(OCC(=O)NC(C)C)cc(C)c1Br	n	n	n	n	n	x	x	x	x	x	x
CC(=NCCCn1ccnc1)c1c(C)[nH]n(-c2ccc([N+](=O)[O-])cc2)c1=O	n	-5.46	n	n	n	-208.5%	n	-41.5%	37.0%	n	n
Cc1c(C)n(Cc2ccccc2)c2ncnc(NCCN(C)C)c12	n	-7.1	n	n	n	x	x	x	x	n	n	TRPC4 spec 2=n;TRPC4 spec=-17%;HEK293 MPD ctr 2-1=n;HEK293 MPD ctr-1=-277%
O=C(CS(=O)(=O)Cc1ccccc1)NCCc1ccc(F)cc1	n	n	n	n	n	x	x	x	x	x	x
